{"source": "paper PMC4600222", "about": "(Chemmedchem, 2015)", "key": {"CVB3 Nancy": {"tested_on": "CVB3 Nancy", "test": "Mechanism of action, modified plaque reduction assay", "assay_type": "cell-based, coxsackievirus B3", "conditions": "0.5 and 1 μM"}, "CVB3 97927 (I1092)": {"tested_on": "CVB3 97927 (I1092)", "test": "CPE inhibition in HeLa cells, CVB3 97927", "assay_type": "cell-based, coxsackievirus B3", "conditions": "Enterovirus B, read-out: IC50, cytopathic effect of CVB3 97927"}, "[1]": {"tested_on": "CYP1A2, CYP2B6, and CYP3A4", "test": "Induction of cytochrome P450 isoforms", "assay_type": "in vitro ADME"}, "Metabolic stability": {"test": "Metabolic stability", "assay_type": "in vitro ADME"}, "K+ channel (hERG)": {"target": "K+ channel (hERG) (Homo sapiens, UniProt Q12809)", "sequence (Q12809 whole entry)": "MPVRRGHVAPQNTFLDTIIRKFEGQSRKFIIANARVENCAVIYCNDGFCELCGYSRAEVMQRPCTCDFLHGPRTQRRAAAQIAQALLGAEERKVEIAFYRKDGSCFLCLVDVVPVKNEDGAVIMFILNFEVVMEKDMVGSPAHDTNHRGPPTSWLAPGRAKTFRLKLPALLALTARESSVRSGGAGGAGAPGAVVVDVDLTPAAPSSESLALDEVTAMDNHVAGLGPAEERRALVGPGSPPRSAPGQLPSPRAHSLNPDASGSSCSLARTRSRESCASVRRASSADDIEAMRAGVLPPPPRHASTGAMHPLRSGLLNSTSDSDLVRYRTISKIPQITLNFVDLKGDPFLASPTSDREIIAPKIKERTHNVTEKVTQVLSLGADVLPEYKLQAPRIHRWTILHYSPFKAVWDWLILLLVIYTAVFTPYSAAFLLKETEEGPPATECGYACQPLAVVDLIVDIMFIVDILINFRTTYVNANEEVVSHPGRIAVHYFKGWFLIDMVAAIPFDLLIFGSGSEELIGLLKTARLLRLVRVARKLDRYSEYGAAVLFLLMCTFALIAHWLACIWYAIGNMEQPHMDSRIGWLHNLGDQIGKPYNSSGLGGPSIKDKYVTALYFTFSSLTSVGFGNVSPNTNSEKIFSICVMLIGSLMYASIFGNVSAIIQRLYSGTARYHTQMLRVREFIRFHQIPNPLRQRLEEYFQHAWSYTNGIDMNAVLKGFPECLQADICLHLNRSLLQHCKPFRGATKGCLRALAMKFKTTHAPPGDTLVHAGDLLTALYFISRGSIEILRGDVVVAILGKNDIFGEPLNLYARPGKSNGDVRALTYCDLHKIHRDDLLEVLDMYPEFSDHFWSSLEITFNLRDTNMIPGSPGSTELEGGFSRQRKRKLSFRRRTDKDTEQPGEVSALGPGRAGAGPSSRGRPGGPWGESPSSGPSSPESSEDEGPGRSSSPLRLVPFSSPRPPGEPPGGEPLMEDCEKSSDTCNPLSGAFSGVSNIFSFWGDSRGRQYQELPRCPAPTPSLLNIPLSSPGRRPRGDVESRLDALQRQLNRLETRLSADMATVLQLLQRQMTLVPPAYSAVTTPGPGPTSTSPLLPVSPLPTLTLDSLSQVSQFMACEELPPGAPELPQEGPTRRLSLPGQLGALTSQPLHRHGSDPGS", "test": "QT prolongation K+ channel"}, "CVB3 Nancy wildtype": {"tested_on": "CVB3 Nancy wildtype", "test": "Plaque reduction assay in HeLa cells, CVB3 Nancy wildtype", "assay_type": "cell-based, coxsackievirus B3", "conditions": "Enterovirus B, read-out: IC50 plaque inhibition, CVB3 Nancy wildtype", "method_in_brief": "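Plaque reduction assay in HeLa cells on wild-type CVB3 Nancy and on compound-resistant variants. The variants were isolated from wild-type pools under 1 μg mL−1 (2.7 μm) test compound, and their amino acid substitutions were identified by genetic characterization. IC50 is taken from plaque inhibition. Means and/or SD come from at least three assays.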"}, "Acute toxicity in mice": {"test": "Acute toxicity in mice", "assay_type": "in vivo", "conditions": "no indications of adverse effects"}, "Plasma stability": {"test": "Plasma stability", "assay_type": "in vitro ADME"}, "[2]": {"tested_on": "CYP1A, CYP2B6, CYP2C8, CYP2C9, CYP2C19, CYP2D6, and CYP3A", "test": "Inhibition of cytochrome P450 isoforms", "assay_type": "in vitro ADME"}, "CVB3 31-1-93": {"tested_on": "CVB3 31-1-93", "test": "CVB3-induced chronic myocarditis in NMRI mice", "assay_type": "in vivo", "conditions": "100 mg kg^−1 orally twice daily for 7 days"}, "Subacute": {"test": "Subacute", "assay_type": "in vivo", "conditions": "12.5, 50 and 200 mg kg^−1, 30 days, male BALB/c mice; acute >3 g kg^−1"}, "CVB3 Nancy (L1092)": {"tested_on": "CVB3 Nancy (L1092)", "test": "CPE inhibition in HeLa cells, CVB3 Nancy", "assay_type": "cell-based, coxsackievirus B3", "conditions": "Enterovirus B, read-out: IC50, cytopathic effect of CVB3 Nancy"}, "[3]": {"tested_on": "46 RV serotypes and 14 EV strains", "test": "CPE inhibition assays in HeLa cells, panel of 60 RV and EV strains", "assay_type": "cell-based, rhinovirus, enterovirus"}, "[4]": {"test": "Pharmacokinetics in mice after intragastric administration", "assay_type": "in vivo"}}, "data": [{"smiles": "Nc1nc(-c2ccccc2)nc2[nH]nc(Nc3ccc(C(F)(F)F)cc3)c12", "note": "[Compound 36, 3-(4-trifluoromethylphenyl)amino-6-phenylpyrazolo[3,4-d]pyrimidine-4-amine]", "values": [{"measurement": "effect on virus infectivity, incubation with cell-free virus", "setting": "CVB3 Nancy; 1 h at 37 °C, then diluted 1:10^6", "result": "strong loss of virus infectivity"}, {"measurement": "effect on virus-induced plaque formation, pretreatment of cells", "setting": "CVB3 Nancy; cells pretreated prior to virus inoculation", "result": "no effect"}, {"measurement": "IC50", "setting": "CVB3 97927 (I1092)", "result": 1.05, "unit": "µM"}, {"measurement": "Induction of CYP1A2, CYP2B6, and CYP3A4", "setting": "[1]", "result": "neither an inducer nor an inhibitor"}, {"measurement": "Metabolic stability (human liver microsomes), remaining %", "setting": "Metabolic stability", "result": 100, "unit": "%"}, {"measurement": "QT prolongation K+ channel (hERG)", "setting": "K+ channel (hERG)", "result": "low"}, {"measurement": "IC50", "setting": "CVB3 Nancy wildtype", "result": "0.16 ± 0.03", "unit": "µM"}, {"measurement": "Acute toxicity", "setting": "Acute toxicity in mice", "result": "> 3", "unit": "g/kg"}, {"measurement": "Plasma stability (human), remaining (%)", "setting": "Plasma stability", "result": 100, "unit": "%"}, {"measurement": "Inhibition of CYP1A, CYP2B6, CYP2C8, CYP2C9, CYP2C19, CYP2D6, and CYP3A", "setting": "[2]", "result": "neither an inducer nor an inhibitor"}, {"measurement": "antiviral effect, treatment started 3 h prior to or 1 and 3 days p. i.", "setting": "CVB3 31-1-93", "result": "strong antiviral effect"}, {"measurement": "therapeutic effect, treatment started 7 days p. i.", "setting": "CVB3 31-1-93; start 7 days p. i., results not shown", "result": "No therapeutic effect"}, {"measurement": "acute and chronic toxicological studies, overall finding", "setting": "Subacute", "result": "no indications of adverse anatomical, behavioral or physiological effects"}, {"measurement": "IC50", "setting": "CVB3 Nancy (L1092)", "result": 0.16, "unit": "µM"}, {"measurement": "IC50", "setting": "[3]; Enterovirus, HeLa, read-out: IC50 values for high-level pleconaril-resistant viruses", "result": "0.04 to 0.64", "unit": "µM"}, {"measurement": "strains inhibited", "setting": "[3]; of the 60 strains tested, CPE inhibition, HeLa cells", "result": 52}, {"measurement": "Cl", "setting": "[4]; mice, 100 mg/kg intragastric", "result": 10.42, "unit": "mL·h/kg"}, {"measurement": "AUC", "setting": "[4]; mouse, plasma, po, 100 mg/kg", "result": 9600, "unit": "ng·h/mL"}, {"measurement": "AUC(0-t)", "setting": "[4]; mouse, plasma, po, 100 mg/kg", "result": 6420, "unit": "ng·h/mL"}, {"measurement": "MRT", "setting": "[4]; mouse, plasma, po, 100 mg/kg", "result": 3.54, "unit": "h"}, {"measurement": "Tmax", "setting": "[4]; mouse, plasma, po, 100 mg/kg", "result": 3, "unit": "h"}, {"measurement": "half-life", "setting": "[4]; mouse, plasma, po, 100 mg/kg", "result": 3.5, "unit": "h"}, {"measurement": "k el", "setting": "[4]; mouse, plasma, po, 100 mg/kg", "result": "5e-05", "unit": "s⁻¹"}]}]}
